Data published in the EternaBench riboswitch data.

Test system: MS2 coat protein
Experiment: apparent Kd, MS2 coat protein; higher = weaker binding; RNA-MaP array; FMN 200 µM where present
Summary of the method: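 Apparent Kd: the median of filtered binding-curve fits from single clusters. Designs were transcribed on Illumina sequencing-chip clusters by stalled E. coli RNA polymerase and titrated with SNAP-549-labelled MS2 coat protein from 0.7 or 1.5 nM, doubling to 3 µM, in 100 mM Tris-HCl pH 7.5, 80 mM KCl, 4 mM MgCl2, BSA, DTT, yeast tRNA and Tween-20. Each series ran without and then with constant ligand, and green signal was normalised to red-channel RNA signal and control-cluster median Fmax.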

[1] = designed as: OFF switch for flavin mononucleotide, no ligand
[2] = ligand present: flavin mononucleotide, designed as: OFF switch for flavin mononucleotide
[3] = designed as: ON switch for flavin mononucleotide, no ligand
[4] = ligand present: flavin mononucleotide, designed as: ON switch for flavin mononucleotide

| Sequence | apparent Kd [1] | apparent Kd [2] | apparent Kd [3] | apparent Kd [4] |
| --- | --- | --- | --- | --- |
| AAAAGUUUGGAGGAUAUCCAUCCAAACGGAUAAGGAGAAGGCCGGACAUGAGGAUCACCCAUGUGAUUAGGUUA | 0.0142 µM | 0.0248 µM | – | – |
| CUCAUGUGAGGAUAUCAGUAGUAAAAAAAUAAAAUUACUACUGAGAAGGCACAUGAGGAUCACCCAUGUACCUU | 0.0707 µM | 0.072 µM | – | – |
| ACGGUUUACCAGAAGGACAUGAGGAUCACCCAUGUAGGAUAUGGGAAGUUGGUCUCCUUCAAAUAAGGCCCUCAGAGCUUCAAA | – | – | 0.446 µM | 0.0312 µM |
| CCGAAUGUCACAGGAUAUGGUCCGGGCUCACGACCAGAAGGGUGAUCUCACAUGAGGAUCACCCAUGUGUAGGCGUUAGGCUAC | – | – | 0.0353 µM | 0.114 µM |
| UACAGACAUGAGGAUCACCCAUGUGAGGAUAUCGAUAACGAUAACAUAAUAUAAACGGCGAGAAGGCACAGCAU | 0.0317 µM | 0.0349 µM | – | – |
| UUAACAUGAGGAUCACCCAUGUAUAGAUCGGUUAAUAGAAGUGAGGAUAUGCUUAAAUUCAGGUAGCAGAAGGCACUGGGUACU | – | – | 0.0269 µM | 0.0299 µM |
| UUUUUUUUUAGAGGAUAUAUUGUGUGUUAUAUAAUAGAAGGCUAAACAAACAUGAGGAUCACCCAUGUUGUCCAUGUCGUCGGC | – | – | 0.0153 µM | 0.0207 µM |
| AAAACAUGAGGAUCACCCAUGUAAAGAUCGGUUGAUGAAAGUGAGGAUAUACAAAAUUUUAUGGAGUAGAAGGCACUGGGUUGA | – | – | 0.0674 µM | 0.0477 µM |
| GGCUAGCCUCAAGGAUAUACGCUCUCAACAAAGAACCGACUACAUGAGGAUCACCCAUGUACCAUGUAGAAGGUGAGGUUAGCC | – | – | 0.906 µM | 0.0581 µM |
| CGCAACUCAGAUCUUUUGAACAUGAGGAUCACCCAUGUAUUGAGAAGGAGCUGGAAGAGAGACAGCUAGGAUAUCAGAGUUGCG | 0.0054 µM | 0.00573 µM | – | – |
| CGUAUGUCAGGAUAUGCGUAUGCCGCCCAGGACAGGCGGCAGCAGAAGGGACAUGAGGAUCACCCAUGUUCGGG | 0.0683 µM | 0.0595 µM | – | – |
| CCUUUUGUAUAAGGAUAUGUAACAAGGUAUAGAUCGGUAGAAUUUGUGCUUACAGAAGGUAUACAUGAGGAUCACCCAUGUCGA | 0.0221 µM | 0.14 µM | – | – |
| GUGUGAAUAGGAGGAUAUAUACAACAUGAGGAUCACCCAUGUACCCGUGUAGUAGAAGGUUUGUUUUUAUAUAAUAUUAUAUUU | – | – | 0.0267 µM | 0.0216 µM |
| AUUUCGUCAGGAUAUCCUAGUAAUUGUUUCAUAUUUACAAAGGAGAAGGGACAUGAGGAUCACCCAUGUUUGUC | 0.0247 µM | 0.0231 µM | – | – |
| AGCUGGUGACAGCAAGAAACUUCACAUGAGGAUCACCCAUGUAGAAGGCUGUACGGUUACCGUACAGAGGAUAUACAUUGAAGU | 0.00716 µM | 0.0133 µM | – | – |
| UUAAUUAUACAAGGAUAUCUAUUGUUAUUUCGACUUACAUGAGGAUCACCCAUGUUAAUAUAUUUAGAGAAGGUGUAUUUUCAG | – | – | 0.0868 µM | 0.0365 µM |
| ACGGUGGUCACAGGAUAUCCGGCCCGCGUGCUCGGAGAAGGGUGACUCAGAACCACAUGAGGAUCACCCAUGUGCCUUGCCGUA | – | – | 0.122 µM | 0.0251 µM |
| GUCAGCUCGUGAGGAUAUACAACACUGCUUCGGCAGUGUAUUAAGAGCACAUGAGGAUCACCCAUGUAGAAGGCACGAGCUGAU | 0.00558 µM | 0.00761 µM | – | – |
| UCCUACAUGGGAGGAUAUGGGAAGAUACAUGAGGAUCACCCAUGUUUAAGAAUGCCGAGAGGCAACUAGAAGGCCCAUGUAGGU | – | – | 0.876 µM | 0.0544 µM |
| CUGUGUCCGCAGGAUAUGUUAUCCUGAAGGAUCACAGAAGGGCGGACAUGAGGAUCACCCAUGUGAGCCAAAGA | 0.0162 µM | 0.0173 µM | – | – |
| UUUUUUGUUGUGAGGAUAUCGUUUUUGUUUUGGAUCGAGAAGGCACAUGAGGAUCACCCAUGUUUGUUGUGGUU | 0.0888 µM | 0.159 µM | – | – |
| UUUAUGUAGGAGAAGGAGGACUUCAUGAGGAUCACCCAUGUGUUAGGACUUAGGAUAUUUGACGACAUGAGGAUCACCCAUGUG | – | – | 0.0643 µM | 0.0565 µM |
| AGUCAGAGCAGAGGAUAUAUACAUGAGGAUCACCCAUGUGACUGACUAUGCUAGAAAUAGUAUGUAUAGAAGGCUGCUCUGACA | 0.188 µM | 0.466 µM | – | – |
| AUAUCUCAAUUAGAUCCAAUACGAACAUGAGGAUCACCCAUGUAGGAUAUGCUAGAAGUUGUGUUGCAGAAGGACAUAUACCUU | 0.0414 µM | 0.0386 µM | – | – |
| GGACAUUUACAGAAGGGCAAGUUAGAUAGUGAAUAUUUAGUUCUGACUUGCAGGAUAUGUUGAACAUGAGGAUCACCCAUGUCC | – | – | 0.0144 µM | 0.0106 µM |
| GGUCAUCAAGUCAGGAUAUCGUCUGGUCGGUCUGGCGAGAAGGGACAUGAGGAUCACCCAUGUCGUCUCAUCAG | 0.0152 µM | 0.0177 µM | – | – |
| CACGUCAGGAAACGGAGCGGCCAACAUGAGGAUCACCCAUGUGAGGAUAUGCCUACUAAAAGUAGGCAGAAGGCACAAUUGGCA | 0.0367 µM | 0.0949 µM | – | – |
| AAUAAAUAUAAAUUUUAUUUGUCGUAGGAUAUGGGUGACAUGAGGAUCACCCAUGUUGCAGACGACCAGAAGGGCGGCGGAUAU | – | – | 0.117 µM | 0.0232 µM |
